Active and inactive are the calls of the source. The rule behind the calls is not given here.
What was measured:
[1] = target: T1, Metabotropic glutamate receptor 2 (Homo sapiens, UniProt Q14416); assay: Displacement of [3H]-JNJ46281222 from human metabotropic glutamate receptor 2 expressed in CHOK1 cell membranes after 60 mins by liquid scintillation counting method
Target sequence in this assay (Q14416 whole entry): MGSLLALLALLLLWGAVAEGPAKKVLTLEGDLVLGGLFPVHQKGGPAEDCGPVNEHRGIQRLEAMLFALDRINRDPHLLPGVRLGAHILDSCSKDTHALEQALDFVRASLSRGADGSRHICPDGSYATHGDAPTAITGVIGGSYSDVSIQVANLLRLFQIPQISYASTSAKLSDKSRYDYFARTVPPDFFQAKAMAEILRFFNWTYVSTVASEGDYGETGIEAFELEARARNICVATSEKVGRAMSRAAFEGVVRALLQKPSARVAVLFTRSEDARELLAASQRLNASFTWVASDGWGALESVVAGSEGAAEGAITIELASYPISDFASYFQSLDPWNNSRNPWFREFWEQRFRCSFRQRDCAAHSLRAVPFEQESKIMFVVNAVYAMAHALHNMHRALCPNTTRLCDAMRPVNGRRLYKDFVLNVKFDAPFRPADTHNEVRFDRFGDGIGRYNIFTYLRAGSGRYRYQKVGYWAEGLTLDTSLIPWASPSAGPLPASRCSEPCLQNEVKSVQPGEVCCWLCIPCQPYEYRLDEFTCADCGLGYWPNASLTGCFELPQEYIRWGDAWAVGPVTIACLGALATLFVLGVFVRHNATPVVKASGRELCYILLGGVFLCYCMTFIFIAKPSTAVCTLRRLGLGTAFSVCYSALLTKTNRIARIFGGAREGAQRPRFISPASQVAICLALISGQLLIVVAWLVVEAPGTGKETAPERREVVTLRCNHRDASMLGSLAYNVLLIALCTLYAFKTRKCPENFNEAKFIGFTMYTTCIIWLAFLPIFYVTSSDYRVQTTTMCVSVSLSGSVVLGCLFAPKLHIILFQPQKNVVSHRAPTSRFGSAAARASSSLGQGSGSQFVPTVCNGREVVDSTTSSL

[2] = target: T1, Metabotropic glutamate receptor 2; assay: Displacement of [3H]JNJ-46281222 from human metabotropic glutamate receptor 2 expressed in CHOK1 cell membranes assessed as dissociation rate constant measured every 30 sec for 120 mins by scintillation proximity assay
Procedure, shortened: (§1)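 For the SPA competition association, CHO-K1_hmGlu2 membranes (20 µg) were pre-coupled 30 min to WGA SPA beads, then mixed with 6 nM [3H]JNJ-46281222, competitor and 1 mM glutamate. Counts were read every 30 s for 120 min at 28°C.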
Target sequence in this assay (Q14416 19-872 limits assumed): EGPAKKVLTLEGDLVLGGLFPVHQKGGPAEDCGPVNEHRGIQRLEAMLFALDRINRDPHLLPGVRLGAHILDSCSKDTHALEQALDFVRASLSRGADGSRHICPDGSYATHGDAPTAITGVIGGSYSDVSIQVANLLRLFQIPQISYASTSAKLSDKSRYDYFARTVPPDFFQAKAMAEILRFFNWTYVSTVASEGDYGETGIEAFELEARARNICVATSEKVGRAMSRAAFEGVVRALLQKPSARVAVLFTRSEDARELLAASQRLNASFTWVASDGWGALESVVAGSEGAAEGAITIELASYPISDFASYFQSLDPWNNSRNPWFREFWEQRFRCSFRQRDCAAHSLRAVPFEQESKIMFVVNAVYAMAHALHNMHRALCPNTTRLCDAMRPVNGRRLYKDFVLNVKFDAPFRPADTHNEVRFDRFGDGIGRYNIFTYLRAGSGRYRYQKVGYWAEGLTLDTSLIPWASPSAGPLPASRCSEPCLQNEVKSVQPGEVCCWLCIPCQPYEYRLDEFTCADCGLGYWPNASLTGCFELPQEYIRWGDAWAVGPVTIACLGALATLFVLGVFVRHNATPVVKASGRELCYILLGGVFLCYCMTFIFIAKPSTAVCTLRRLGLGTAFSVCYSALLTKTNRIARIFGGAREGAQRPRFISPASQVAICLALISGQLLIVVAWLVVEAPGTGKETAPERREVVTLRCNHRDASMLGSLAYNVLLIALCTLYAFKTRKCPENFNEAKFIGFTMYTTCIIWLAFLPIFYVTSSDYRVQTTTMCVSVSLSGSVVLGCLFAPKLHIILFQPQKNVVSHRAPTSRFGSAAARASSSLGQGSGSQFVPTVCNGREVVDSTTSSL

[3] = target: T1, Metabotropic glutamate receptor 2; assay: Displacement of [3H]JNJ-46281222 from human metabotropic glutamate receptor 2 expressed in CHOK1 cell membranes assessed as residence time measured every 30 sec for 120 mins by scintillation proximity assay; procedure, shortened: as §1
Target sequence in this assay (Q14416 19-872 limits assumed): as above

[4] = target: T1, Metabotropic glutamate receptor 2; assay: Displacement of [3H]JNJ-46281222 from human metabotropic glutamate receptor 2 expressed in CHOK1 cell membranes assessed as association rate constant measured every 30 sec for 120 mins by scintillation proximity assay; procedure, shortened: as §1
Target sequence in this assay (Q14416 19-872 limits assumed): as above

[5] = target: T1, Metabotropic glutamate receptor 2; assay: Binding affinity to human metabotropic glutamate receptor 2 expressed in CHOK1 cell membranes by scintillation proximity assay
Target sequence in this assay (Q14416 whole entry): as the sequence (Q14416 whole entry) above

[6] = target: T1, Metabotropic glutamate receptor 2; assay: Positive allosteric modulation of human metabotropic glutamate receptor 2 expressed in CHOK1 cell membranes assessed as increase in glutamate-induced [35S]GTPgammaS binding preincubated for 30 mins followed by [35S]GTPgammaS addition measured after 30 mins by Topcount scintillation counting method; type: functional
Target sequence in this assay (Q14416 whole entry): as above

[7] = test system: Rattus norvegicus; assay: In vivo positive allosteric modulation of metabotropic glutamate receptor 2 in Sprague-Dawley rat assessed as reduction in REM at 10 mg/kg, po measured for 24 consecutive 5 mins period; type: functional, organism-based
Procedure, shortened: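 Sprague-Dawley rats (n=8 per group) received single oral doses of 1, 3 or 10 mg/kg or 20% CD vehicle. REM sleep was scored in 24 consecutive 5-min bins over the first 2 h. Comparison was by mixed-model ANOVA.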

[8] = target: T1, Metabotropic glutamate receptor 2; assay: Displacement of [3H]-JNJ46281222 from human metabotropic glutamate receptor 2 expressed in CHOK1 cell membranes after 60 mins by microbeta counting analysis
Target sequence in this assay (Q14416 whole entry): as above

[9] = test system: Rattus norvegicus; assay: Effect on total sleep in Sprague-Dawley rat at 1 to 10 mg/kg, po measured for 2 hrs; type: ADME, organism-based; conditions: in vivo
[10] = test system: Brain; assay: Unbound concentration in Sprague-Dawley rat brain at 10 mg/kg, po measured after 1 hr; type: ADME, organism-based; conditions: in vivo
[11] = target: Metabotropic glutamate receptor 4 (Homo sapiens) (UniProt Q14833); assay: Agonist activity at human metabotropic glutamate receptor 4 assessed as increase in [35S]GTPgammaS binding preincubated for 30 mins followed by [35S]GTPgammaS addition measured after 30 mins by Topcount scintillation counting method; type: functional
[12] = target: Metabotropic glutamate receptor 1 (Homo sapiens) (UniProt Q13255); assay: Antagonist activity at human metabotropic glutamate receptor 1 expressed in HEK293 cells assessed as inhibition of glutamate-induced Ca2+ internalization after 1 hr by fluo-4-AM dye based fluorescence assay; type: functional, cell-based
[13] = target: Metabotropic glutamate receptor 6 (Rattus norvegicus) (UniProt P35349); assay: Antagonist activity at rat metabotropic glutamate receptor 6 expressed in CHO cell membranes assessed as inhibition of glutamate-induced [35S]GTPgammaS binding preincubated for 30 mins followed by [35S]GTPgammaS addition measured after 30 mins by Topcount scintillation counting method; type: functional
[14] = target: Metabotropic glutamate receptor 7 (Homo sapiens) (UniProt Q14831); assay: Agonist activity at human metabotropic glutamate receptor 7 expressed in HEK293 cells assessed as induction of Ca2+ internalization after 1 hr by fluo-4-AM dye based fluorescence assay; type: functional, cell-based
[15] = target: Metabotropic glutamate receptor 8 (Homo sapiens) (UniProt O00222); assay: Antagonist activity at human metabotropic glutamate receptor 8 expressed in HEK293 cells assessed as inhibition of glutamate-induced Ca2+ internalization after 1 hr by fluo-4-AM dye based fluorescence assay; type: functional, cell-based
[16] = target: Metabotropic glutamate receptor 5 (Homo sapiens) (UniProt P41594); assay: Positive allosteric modulation of human metabotropic glutamate receptor 5 expressed in HEK293 cells assessed as induction of Ca2+ […] after 1 hr in the presence of glutamate by fluo-4-AM dye based fluorescence assay; type: functional, cell-based
[17] = target: Metabotropic glutamate receptor 5 (Homo sapiens) (UniProt P41594); assay: Antagonist activity at human metabotropic glutamate receptor 5 expressed in HEK293 cells assessed as inhibition of glutamate-induced Ca2+ internalization after 1 hr by fluo-4-AM dye based fluorescence assay; type: functional, cell-based
[18] = target: Metabotropic glutamate receptor 3 (Homo sapiens) (UniProt Q14832); assay: Agonist activity at human metabotropic glutamate receptor 3 expressed in HEK293 cells assessed as induction of Ca2+ internalization after 1 hr by fluo-4-AM dye based fluorescence assay; type: functional, cell-based
[19] = target: Metabotropic glutamate receptor 8 (Homo sapiens) (UniProt O00222); assay: Agonist activity at human metabotropic glutamate receptor 8 expressed in HEK293 cells assessed as induction of Ca2+ internalization after 1 hr by fluo-4-AM dye based fluorescence assay; type: functional, cell-based
[20] = target: Metabotropic glutamate receptor 1 (Homo sapiens) (UniProt Q13255); assay: Agonist activity at human metabotropic glutamate receptor 1 expressed in HEK293 cells assessed as induction of Ca2+ internalization after 1 hr by fluo-4-AM dye based fluorescence assay; type: functional, cell-based
[21] = target: Metabotropic glutamate receptor 7 (Homo sapiens) (UniProt Q14831); assay: Antagonist activity at human metabotropic glutamate receptor 7 expressed in HEK293 cells assessed as inhibition of glutamate-induced Ca2+ internalization after 1 hr by fluo-4-AM dye based fluorescence assay; type: functional, cell-based
[22] = target: Metabotropic glutamate receptor 3 (Homo sapiens) (UniProt Q14832); assay: Antagonist activity at human metabotropic glutamate receptor 3 expressed in HEK293 cells assessed as inhibition of glutamate-induced Ca2+ internalization after 1 hr by fluo-4-AM dye based fluorescence assay; type: functional, cell-based
[23] = target: Metabotropic glutamate receptor 5 (Homo sapiens) (UniProt P41594); assay: Agonist activity at human metabotropic glutamate receptor 5 expressed in HEK293 cells assessed as induction of Ca2+ internalization after 1 hr by fluo-4-AM dye based fluorescence assay; type: functional, cell-based
[24] = target: Metabotropic glutamate receptor 4 (Homo sapiens) (UniProt Q14833); assay: Antagonist activity at human metabotropic glutamate receptor 4 assessed as inhibition of glutamate-induced [35S]GTPgammaS binding preincubated for 30 mins followed by [35S]GTPgammaS addition measured after 30 mins by Topcount scintillation counting method; type: functional
[25] = target: Metabotropic glutamate receptor 6 (Rattus norvegicus) (UniProt P35349); assay: Agonist activity at rat metabotropic glutamate receptor 6 expressed in CHO cell membranes assessed as increase in [35S]GTPgammaS binding preincubated for 30 mins followed by [35S]GTPgammaS addition measured after 30 mins by Topcount scintillation counting method; type: functional

Chain of Metabotropic glutamate receptor 4 (Homo sapiens) (Q14833 whole entry): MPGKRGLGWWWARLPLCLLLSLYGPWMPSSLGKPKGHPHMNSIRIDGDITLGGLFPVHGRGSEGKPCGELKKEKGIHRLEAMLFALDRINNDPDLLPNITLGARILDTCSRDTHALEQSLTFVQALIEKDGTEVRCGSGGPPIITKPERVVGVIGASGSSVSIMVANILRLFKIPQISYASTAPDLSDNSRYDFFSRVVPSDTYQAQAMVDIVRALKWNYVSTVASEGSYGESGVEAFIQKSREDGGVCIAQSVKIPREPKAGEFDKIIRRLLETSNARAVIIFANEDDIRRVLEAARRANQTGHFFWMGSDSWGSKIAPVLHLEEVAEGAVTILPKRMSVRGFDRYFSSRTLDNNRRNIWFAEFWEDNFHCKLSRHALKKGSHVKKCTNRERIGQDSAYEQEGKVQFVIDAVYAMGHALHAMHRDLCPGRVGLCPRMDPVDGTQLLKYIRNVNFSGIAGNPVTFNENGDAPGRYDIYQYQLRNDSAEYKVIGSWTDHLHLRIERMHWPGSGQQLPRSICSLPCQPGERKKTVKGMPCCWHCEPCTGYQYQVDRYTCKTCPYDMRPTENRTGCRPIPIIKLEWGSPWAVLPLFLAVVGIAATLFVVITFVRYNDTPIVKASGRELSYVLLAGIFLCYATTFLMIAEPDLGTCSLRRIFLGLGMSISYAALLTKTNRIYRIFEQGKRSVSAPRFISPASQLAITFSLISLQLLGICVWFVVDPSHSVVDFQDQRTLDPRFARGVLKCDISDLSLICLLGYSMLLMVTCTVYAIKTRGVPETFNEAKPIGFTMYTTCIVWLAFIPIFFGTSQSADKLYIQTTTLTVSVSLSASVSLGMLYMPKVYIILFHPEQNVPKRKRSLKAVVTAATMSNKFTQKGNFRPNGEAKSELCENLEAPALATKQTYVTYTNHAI
Chain of Metabotropic glutamate receptor 8 (Homo sapiens) (O00222 whole entry): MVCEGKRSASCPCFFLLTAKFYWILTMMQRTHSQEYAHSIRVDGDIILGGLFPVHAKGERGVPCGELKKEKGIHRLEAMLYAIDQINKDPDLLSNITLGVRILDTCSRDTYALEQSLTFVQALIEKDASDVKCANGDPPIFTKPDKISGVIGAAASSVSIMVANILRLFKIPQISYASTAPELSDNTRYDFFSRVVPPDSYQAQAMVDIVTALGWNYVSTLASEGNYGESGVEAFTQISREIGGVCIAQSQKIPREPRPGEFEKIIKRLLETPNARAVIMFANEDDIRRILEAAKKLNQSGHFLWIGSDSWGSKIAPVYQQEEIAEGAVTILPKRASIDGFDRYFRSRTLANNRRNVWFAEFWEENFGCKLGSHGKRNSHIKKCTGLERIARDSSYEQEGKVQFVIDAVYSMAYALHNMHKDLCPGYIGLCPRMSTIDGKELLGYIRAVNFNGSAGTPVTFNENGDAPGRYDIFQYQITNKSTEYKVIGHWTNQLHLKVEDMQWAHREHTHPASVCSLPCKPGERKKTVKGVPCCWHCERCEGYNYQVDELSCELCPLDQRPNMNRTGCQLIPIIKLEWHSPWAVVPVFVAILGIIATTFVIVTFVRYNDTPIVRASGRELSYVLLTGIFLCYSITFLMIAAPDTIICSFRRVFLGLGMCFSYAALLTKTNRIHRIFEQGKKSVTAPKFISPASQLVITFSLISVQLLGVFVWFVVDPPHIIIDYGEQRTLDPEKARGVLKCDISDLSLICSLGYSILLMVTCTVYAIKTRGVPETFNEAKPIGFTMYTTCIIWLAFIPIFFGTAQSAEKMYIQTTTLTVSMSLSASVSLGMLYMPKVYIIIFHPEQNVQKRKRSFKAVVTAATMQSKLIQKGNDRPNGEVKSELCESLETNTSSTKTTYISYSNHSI
Chain of Metabotropic glutamate receptor 5 (Homo sapiens) (P41594 21-1212 limits assumed): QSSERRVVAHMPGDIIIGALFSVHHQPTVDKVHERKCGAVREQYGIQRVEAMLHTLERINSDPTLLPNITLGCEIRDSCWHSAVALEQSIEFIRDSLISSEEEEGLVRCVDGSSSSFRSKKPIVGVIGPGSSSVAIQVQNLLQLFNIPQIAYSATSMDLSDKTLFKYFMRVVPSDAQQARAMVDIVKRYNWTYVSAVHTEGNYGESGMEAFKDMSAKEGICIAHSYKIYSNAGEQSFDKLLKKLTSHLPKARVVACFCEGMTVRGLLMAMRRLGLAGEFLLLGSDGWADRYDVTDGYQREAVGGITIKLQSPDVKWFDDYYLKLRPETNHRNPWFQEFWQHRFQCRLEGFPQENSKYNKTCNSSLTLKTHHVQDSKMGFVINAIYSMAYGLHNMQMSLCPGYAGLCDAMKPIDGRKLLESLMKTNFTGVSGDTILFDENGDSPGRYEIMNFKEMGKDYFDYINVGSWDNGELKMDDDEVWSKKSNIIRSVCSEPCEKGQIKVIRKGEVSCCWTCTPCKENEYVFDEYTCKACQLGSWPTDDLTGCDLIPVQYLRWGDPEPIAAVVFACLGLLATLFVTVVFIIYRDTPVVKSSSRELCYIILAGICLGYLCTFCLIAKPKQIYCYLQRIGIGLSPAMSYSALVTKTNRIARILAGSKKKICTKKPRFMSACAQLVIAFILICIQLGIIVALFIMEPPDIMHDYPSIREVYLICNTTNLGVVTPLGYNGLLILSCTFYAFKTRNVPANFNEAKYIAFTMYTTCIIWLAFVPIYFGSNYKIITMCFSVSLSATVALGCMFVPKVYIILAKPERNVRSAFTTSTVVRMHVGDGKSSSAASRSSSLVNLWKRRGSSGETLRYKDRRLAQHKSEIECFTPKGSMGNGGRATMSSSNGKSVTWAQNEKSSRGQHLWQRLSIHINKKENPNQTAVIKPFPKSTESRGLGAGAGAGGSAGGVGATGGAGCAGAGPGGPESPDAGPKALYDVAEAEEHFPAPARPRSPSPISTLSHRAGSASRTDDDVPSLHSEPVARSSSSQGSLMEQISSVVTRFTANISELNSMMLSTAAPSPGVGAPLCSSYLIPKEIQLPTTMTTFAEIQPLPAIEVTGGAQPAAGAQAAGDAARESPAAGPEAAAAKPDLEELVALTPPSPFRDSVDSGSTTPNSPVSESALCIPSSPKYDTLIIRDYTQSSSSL

Compound | K [2] [min⁻¹] | TIME [3] [h] | K [4] | Kd [5] [nM] | EC50 [6] [nM] | Ki [8] [nM] | also measured
N#Cc1c(N2CCC(c3ccccc3)CC2)ccn(CC2CC2)c1=O | 0.09 | 0.185 | 1.7 ×10⁶ /M/min | 51 | 79.4 |  | Ki [1]: 26.3 nM
Fc1cc(-c2ccn3c(CC4CC4)nnc3c2C(F)(F)F)ccc1Oc1ccnc(C2CC2)c1 | 0.189 | 0.0883 | 2.2 ×10⁷ /M/min | 8.6 | 18.6 | 3.63 | Activity [7]: Active; Activity [9]: Non-Toxic; Drug uptake(free) [10]: 3.5 ng/g
Fc1cc(-c2ccn3c(CC4CC4)nnc3c2Cl)ccc1Oc1ccnc(C2CC2)c1 | 0.073 | 0.228 | 1.7 ×10⁶ /M/min | 42.7 | 87.1 | 53.7 | 
Cc1cc(Oc2ccc(-c3ccn4c(CC5CC5)nnc4c3Cl)cc2F)ccn1 | 0.096 | 0.173 | 2.6 ×10⁶ /M/min | 37.6 | 251 | 63.1 | 
Clc1cc(-c2ccn3c(CC4CC4)nnc3c2Cl)ccc1NC1CCOCC1 | 0.136 | 0.122 | 7 ×10⁶ /M/min | 19.5 | 148 | 38.9 | 
FC(F)(F)c1c(-c2ccc(CNC3CCOCC3)c(Cl)c2)ccn2c(CC3CC3)nnc12 | 0.091 | 0.183 | 1.7 ×10⁶ /M/min | 54 | 631 | 61.7 | 
COc1ccc(COc2ccc(-c3ccn4c(CC5CC5)nnc4c3C(F)(F)F)cc2)cn1 | 0.125 | 0.133 | 1.4 ×10⁷ /M/min | 8.7 | 57.5 | 8.71 | 
Clc1cc(-c2ccn3c(CC4CC4)nnc3c2Cl)ccc1OC1CCOCC1 | 0.092 | 0.182 | 3.3 ×10⁶ /M/min | 28.1 | 224 | 22.9 | 
Cc1ccc(Oc2ccc(-c3ccn4c(CC5CC5)nnc4c3C(C)C)cc2F)c(C)n1 | 0.07 | 0.237 | 6.5 ×10⁶ /M/min | 10.7 | 28.2 | 25.1 | 
O[C@H]1CC[C@H](Nc2ccc(-c3ccn4c(CC(F)(F)F)nnc4c3Cl)cc2Cl)CC1 | 0.074 | 0.227 | 6.7 ×10⁶ /M/min | 10.8 | 41.7 | 6.03 | Activity [11]: inactive; inhibition [12]: inactive; inhibition [13]: inactive; Activity [14]: inactive; inhibition [15]: inactive; Activity [16]: inactive; inhibition [17]: inactive; Activity [18]: inactive; Activity [19]: inactive; Activity [20]: inactive; inhibition [21]: inactive; inhibition [22]: inactive; Activity [23]: inactive; inhibition [24]: inactive; Activity [25]: inactive
O[C@H]1CC[C@H](Oc2ccc(-c3ccn4c(CC(F)(F)F)nnc4c3Cl)cc2Cl)CC1 | 0.137 | 0.122 | 8.3 ×10⁶ /M/min | 16.6 | 158 | 11.5 | 
Fc1cc(-c2ccn3c(CC4CC4)nnc3c2Cl)ccc1NC1CC1 | 0.061 | 0.273 | 4.8 ×10⁶ /M/min | 12.7 | 63.1 | 10.2 | Activity [11]: inactive; inhibition [12]: inactive; inhibition [13]: inactive; Activity [14]: inactive; inhibition [15]: inactive; Activity [16]: inactive; inhibition [17]: inactive; Activity [18]: inactive; Activity [19]: inactive; Activity [20]: inactive; inhibition [21]: inactive; inhibition [22]: inactive; Activity [23]: inactive; inhibition [24]: inactive; Activity [25]: inactive
CCc1cc(Oc2ccc(-c3ccn4c(CC5CC5)nnc4c3Cl)cc2F)ccn1 | 0.069 | 0.24 | 3 ×10⁶ /M/min | 23.3 | 100 | 18.6 | 
Cc1cc(Oc2ccc(-c3ccn4c(CC5CC5)nnc4c3C(F)(F)F)cc2F)cc(C)n1 | 0.095 | 0.175 | 8.3 ×10⁶ /M/min | 11.5 | 64.6 | 10 | 
CC(C)C(=O)c1ccc(OCc2ccc(CNC(=O)c3cn(C)cn3)cc2)c(C(F)(F)F)c1O | 0.12 | 0.14 | 1.2 ×10⁶ /M/min | 100 | 107 |  | Ki [1]: 79.4 nM

Compounds with a lower Kd [5], results first:

K [2] [min⁻¹] | TIME [3] [h] | K [4] | Kd [5] [nM] | EC50 [6] [nM] | Ki [8] [nM] | Compound | also measured
0.1 | 0.167 | 4.6 ×10⁷ /M/min | 2.2 | 93.3 | 8.91 | CC(C)Nc1ccc(-c2ccn3c(CC4CC4)nnc3c2C(F)(F)F)cc1F | 
0.096 | 0.175 | 2.9 ×10⁷ /M/min | 3.3 | 29.5 | 7.94 | Cc1ccc(Oc2ccc(-c3ccn4c(CC(F)(F)F)nnc4c3Cl)cc2F)c(C)n1 | 
0.086 | 0.198 | 7.7 ×10⁷ /M/min | 1.1 | 30.2 | 3.63 | Fc1cc(-c2ccn3c(CC4CC4)nnc3c2C(F)(F)F)ccc1NC1CC1 | 
0.044 | 0.378 | 1.5 ×10⁷ /M/min | 2.9 | 5.89 | 2.04 | COc1ccc(CNc2ccc(-c3ccn4c(CC5CC5)nnc4c3C(F)(F)F)cc2F)cn1 | 
0.088 | 0.188 | 7.7 ×10⁷ /M/min | 1.2 | 7.76 | 2.24 | FC(F)(F)c1c(-c2ccc(NC3CC3)c(Cl)c2)ccn2c(CC3CC3)nnc12 | 
0.036 | 0.468 | 1.2 ×10⁷ /M/min | 3 | 25.1 | 1.91 | O[C@H]1CC[C@H](Oc2ccc(-c3ccn4c(CC5CC5)nnc4c3C(F)(F)F)cc2Cl)CC1 | 
0.061 | 0.272 | 6.2 ×10⁷ /M/min | 1 | 12.3 | 6.03 | Cc1ccc(Oc2ccc(-c3ccn4c(CC5CC5)nnc4c3Cl)cc2Cl)c(C)n1 | Activity [11]: inactive; inhibition [12]: inactive; inhibition [13]: inactive; Activity [14]: inactive; inhibition [15]: inactive; Activity [16]: inactive; inhibition [17]: inactive; Activity [18]: inactive; Activity [19]: inactive; Activity [20]: inactive; inhibition [21]: inactive; inhibition [22]: inactive; Activity [23]: inactive; inhibition [24]: inactive; Activity [25]: inactive
